Reference: ChEMBL document CHEMBL3045677, “Sulfonamide-1,2,4-thiadiazole derivatives as antifungal and antibacterial agents: synthesis, biological evaluation, lipophilicity, and conformational studies” (2010)
In brackets after ≈: the same amount, converted by molar mass.

Experiments:
Escherichia coli [1] = experiment: Antibacterial activity against Escherichia coli ATCC 35210 at […] degC measured after 24 hr by microdilution method; format: functional; conditions: ATCC 35210, 24 h
Procedure, shortened: (§1)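 Bacteria suspended in sterile saline at 1.0×10⁵ CFU/ml and added at 1.0×10⁴ CFU per well to LB broth with compound (1 mg/ml) in 96-well plates. Incubated 24 h at […] °C. MIC was the lowest concentration without visible growth under a binocular microscope. OD 655 nm was read against a blank and a positive control.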

Salmonella typhimurium [2] = experiment: Antibacterial activity against Salmonella enterica subsp. enterica serovar Typhimurium ATCC 13311 at […] degC measured after 24 hr by microdilution method; format: functional; conditions: ATCC 13311, 24 h; procedure, shortened: as §1
Pseudomonas aeruginosa [3] = experiment: Antibacterial activity against Pseudomonas aeruginosa ATCC 27853 at […] degC measured after 72 hr by microdilution method; format: functional; conditions: ATCC 27853, 72 h
Procedure, shortened: (§2)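 Bactericidal endpoint: after the 24 h broth microdilution (1.0×10⁴ CFU per well, LB broth, […] °C), wells were serially subcultured into plates of fresh broth and incubated a further 72 h. MBC was the lowest concentration with no visible growth, taken as 99.5% killing of the original inoculum.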

Staphylococcus aureus [4] = experiment: Antibacterial activity against Staphylococcus aureus ATCC 6538 at […] degC measured after 72 hr by microdilution method; format: functional; conditions: ATCC 6538, 72 h; procedure, shortened: as §2
Listeria monocytogenes [5] = experiment: Antibacterial activity against Listeria monocytogenes NCTC 7973 at […] degC measured after 72 hr by microdilution method; format: functional; conditions: NCTC 7973, 72 h; procedure, shortened: as §2
Listeria monocytogenes [6] = experiment: Antibacterial activity against Listeria monocytogenes NCTC 7973 at […] degC measured after 24 hr by microdilution method; format: functional; conditions: NCTC 7973, 24 h; procedure, shortened: as §1
Talaromyces funiculosus = experiment: Antifungal activity against Talaromyces funiculosus ATCC 36839 at 28 degC measured after 72 hr by microdilution method; format: functional; conditions: ATCC 36839, 72 h
Procedure, shortened: (§3)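 Fungi were kept on malt agar at 4 °C. Spores were washed off with sterile 0.85% saline containing 0.1% Tween 80 and adjusted to about 1.0×10⁵ per well. Compounds were dissolved in DMSO (1 mg/ml stock) and serially diluted in malt broth with inoculum in 96-well plates, 72 h at 28 °C, for MIC. MFC came from subculture into fresh broth for a further 72 h at 28 °C.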

Staphylococcus aureus [7] = experiment: Antibacterial activity against Staphylococcus aureus ATCC 6538 at […] degC measured after 24 hr by microdilution method; format: functional; conditions: ATCC 6538, 24 h; procedure, shortened: as §1
Aspergillus fumigatus = experiment: Antifungal activity against plant isolate Aspergillus fumigatus at 28 degC measured after 72 hr by microdilution method; format: functional; procedure, shortened: as §3
Bacillus cereus [8] = experiment: Antibacterial activity against clinical isolate Bacillus cereus at […] degC measured after 72 hr by microdilution method; format: functional; procedure, shortened: as §2
Proteus mirabilis [9] = experiment: Antibacterial activity against Proteus mirabilis at […] degC measured after 24 hr by microdilution method; format: functional; procedure, shortened: as §1
Micrococcus flavus [10] = experiment: Antibacterial activity against Micrococcus flavus ATCC 10240 at […] degC measured after 72 hr by microdilution method; format: functional; conditions: ATCC 10240, 72 h; procedure, shortened: as §2
Aspergillus flavus = experiment: Antifungal activity against Aspergillus flavus ATCC 9643 at 28 degC measured after 72 hr by microdilution method; format: functional; conditions: ATCC 9643, 72 h; procedure, shortened: as §3
Penicillium ochrochloron = experiment: Antifungal activity against Penicillium ochrochloron ATCC 9112 at 28 degC measured after 72 hr by microdilution method; format: functional; conditions: ATCC 9112, 72 h; procedure, shortened: as §3
Aspergillus niger = experiment: Antifungal activity against Aspergillus niger ATCC 6275 at 28 degC measured after 72 hr by microdilution method; format: functional; conditions: ATCC 6275, 72 h; procedure, shortened: as §3
Bacillus cereus [11] = experiment: Antibacterial activity against clinical isolate Bacillus cereus at […] degC measured after 24 hr by microdilution method; format: functional; procedure, shortened: as §1
Micrococcus flavus [12] = experiment: Antibacterial activity against Micrococcus flavus ATCC 10240 at […] degC measured after 24 hr by microdilution method; format: functional; conditions: ATCC 10240, 24 h; procedure, shortened: as §1
Trichoderma viride = experiment: Antifungal activity against Hypocrea rufa IAM 5061 at 28 degC measured after 72 hr by microdilution method; format: functional; conditions: IAM 5061, 72 h; procedure, shortened: as §3
Fulvia fulva = experiment: Antifungal activity against Passalora fulva TK5318 at 28 degC measured after 72 hr by microdilution method; format: functional; conditions: TK5318, 72 h; procedure, shortened: as §3
Pseudomonas aeruginosa [13] = experiment: Antibacterial activity against Pseudomonas aeruginosa ATCC 27853 at […] degC measured after 24 hr by microdilution method; format: functional; conditions: ATCC 27853, 24 h; procedure, shortened: as §1
Salmonella typhimurium [14] = experiment: Antibacterial activity against Salmonella enterica subsp. enterica serovar TyphimuriumATCC 13311 at […] degC measured after 72 hr by microdilution method; format: functional, Salmonella enterica subsp. enterica serovar Typhimurium; conditions: ATCC 13311, 72 h; procedure, shortened: as §2
Proteus mirabilis [15] = experiment: Antibacterial activity against Proteus mirabilis at […] degC measured after 72 hr by microdilution method; format: functional; procedure, shortened: as §2
Aspergillus versicolor = experiment: Antifungal activity against Aspergillus versicolor ATCC 11730 at 28 degC measured after 72 hr by microdilution method; format: functional; conditions: ATCC 11730, 72 h; procedure, shortened: as §3
Escherichia coli [16] = experiment: Antibacterial activity against Escherichia coli ATCC 35210 at […] degC measured after 72 hr by microdilution method; format: functional; conditions: ATCC 35210, 72 h; procedure, shortened: as §2

SMILES	MIC (Escherichia coli [1])	MIC (Salmonella typhimurium [2])	MBC (Pseudomonas aeruginosa [3])	MBC (Staphylococcus aureus [4])	MBC (Listeria monocytogenes [5])	MIC (Listeria monocytogenes [6])	MFC (Talaromyces funiculosus)	MIC (Talaromyces funiculosus)	MIC (Staphylococcus aureus [7])	MFC (Aspergillus fumigatus)	MIC (Aspergillus fumigatus)	MBC (Bacillus cereus [8])	MIC (Proteus mirabilis [9])	MBC (Micrococcus flavus [10])	MFC (Aspergillus flavus)	MIC (Aspergillus flavus)	MFC (Penicillium ochrochloron)	MIC (Penicillium ochrochloron)	MFC (Aspergillus niger)	MIC (Aspergillus niger)	other results
COc1cc(Cc2nnc(Nc3ccc(C(F)(F)F)cc3)s2)c(S(=O)(=O)N2CCCC2)cc1OC	18.9 µM (≈ 9.99 µg/mL)	9.5 µM (≈ 5.02 µg/mL)	18.9 µM (≈ 9.99 µg/mL)	18.9 µM (≈ 9.99 µg/mL)	18.9 µM (≈ 9.99 µg/mL)	18.9 µM (≈ 9.99 µg/mL)	37.8 µM (≈ 20 µg/mL)	18.9 µM (≈ 9.99 µg/mL)	9.5 µM (≈ 5.02 µg/mL)	37.8 µM (≈ 20 µg/mL)	18.9 µM (≈ 9.99 µg/mL)	18.9 µM (≈ 9.99 µg/mL)	18.9 µM (≈ 9.99 µg/mL)	37.8 µM (≈ 20 µg/mL)	37.8 µM (≈ 20 µg/mL)	18.9 µM (≈ 9.99 µg/mL)	37.8 µM (≈ 20 µg/mL)	18.9 µM (≈ 9.99 µg/mL)	37.8 µM (≈ 20 µg/mL)	18.9 µM (≈ 9.99 µg/mL)	MIC (Bacillus cereus [11]): 9.5 µM (≈ 5.02 µg/mL); MIC (Micrococcus flavus [12]): 18.9 µM (≈ 9.99 µg/mL); MFC (Trichoderma viride): 18.9 µM (≈ 9.99 µg/mL); MIC (Trichoderma viride): 9.5 µM (≈ 5.02 µg/mL); MFC (Fulvia fulva): 75.6 µM (≈ 40 µg/mL); MIC (Fulvia fulva): 18.9 µM (≈ 9.99 µg/mL); MIC (Pseudomonas aeruginosa [13]): 9.5 µM (≈ 5.02 µg/mL); MBC (Salmonella typhimurium [14]): 18.9 µM (≈ 9.99 µg/mL); MBC (Proteus mirabilis [15]): 37.8 µM (≈ 20 µg/mL); MFC (Aspergillus versicolor): 37.8 µM (≈ 20 µg/mL); MIC (Aspergillus versicolor): 18.9 µM (≈ 9.99 µg/mL); MBC (Escherichia coli [16]): 37.8 µM (≈ 20 µg/mL)
COc1cc(Cc2nnc(Nc3ccc(Cl)cc3)s2)c(S(=O)(=O)N2CCCCC2)cc1OC	19.7 µM (≈ 10 µg/mL)	9.8 µM (≈ 4.99 µg/mL)	19.7 µM (≈ 10 µg/mL)	39.4 µM (≈ 20.1 µg/mL)	78.8 µM (≈ 40.1 µg/mL)	39.4 µM (≈ 20.1 µg/mL)	39.4 µM (≈ 20.1 µg/mL)	19.7 µM (≈ 10 µg/mL)	19.7 µM (≈ 10 µg/mL)	39.4 µM (≈ 20.1 µg/mL)	19.7 µM (≈ 10 µg/mL)	19.7 µM (≈ 10 µg/mL)	19.7 µM (≈ 10 µg/mL)	39.4 µM (≈ 20.1 µg/mL)	19.7 µM (≈ 10 µg/mL)	9.8 µM (≈ 4.99 µg/mL)	39.4 µM (≈ 20.1 µg/mL)	19.7 µM (≈ 10 µg/mL)	39.4 µM (≈ 20.1 µg/mL)	19.7 µM (≈ 10 µg/mL)	MIC (Bacillus cereus [11]): 9.8 µM (≈ 4.99 µg/mL); MIC (Micrococcus flavus [12]): 19.7 µM (≈ 10 µg/mL); MFC (Trichoderma viride): 19.7 µM (≈ 10 µg/mL); MIC (Trichoderma viride): 9.8 µM (≈ 4.99 µg/mL); MFC (Fulvia fulva): 19.7 µM (≈ 10 µg/mL); MIC (Fulvia fulva): 9.8 µM (≈ 4.99 µg/mL); MIC (Pseudomonas aeruginosa [13]): 9.8 µM (≈ 4.99 µg/mL); MBC (Salmonella typhimurium [14]): 19.7 µM (≈ 10 µg/mL); MBC (Proteus mirabilis [15]): 78.7 µM (≈ 40.1 µg/mL); MFC (Aspergillus versicolor): 19.7 µM (≈ 10 µg/mL); MIC (Aspergillus versicolor): 9.8 µM (≈ 4.99 µg/mL); MBC (Escherichia coli [16]): 39.4 µM (≈ 20.1 µg/mL)
COc1cc(Cc2nnc(Nc3ccc([N+](=O)[O-])cc3)s2)c(S(=O)(=O)N2CCCCC2)cc1OC	19.3 µM (≈ 10 µg/mL)	9.7 µM (≈ 5.04 µg/mL)	19.3 µM (≈ 10 µg/mL)	77.2 µM (≈ 40.1 µg/mL)	77.2 µM (≈ 40.1 µg/mL)	19.3 µM (≈ 10 µg/mL)	38.6 µM (≈ 20.1 µg/mL)	19.3 µM (≈ 10 µg/mL)	38.6 µM (≈ 20.1 µg/mL)	38.6 µM (≈ 20.1 µg/mL)	19.3 µM (≈ 10 µg/mL)	38.6 µM (≈ 20.1 µg/mL)	38.6 µM (≈ 20.1 µg/mL)	38.6 µM (≈ 20.1 µg/mL)	38.6 µM (≈ 20.1 µg/mL)	19.3 µM (≈ 10 µg/mL)	38.6 µM (≈ 20.1 µg/mL)	19.3 µM (≈ 10 µg/mL)	38.6 µM (≈ 20.1 µg/mL)	19.3 µM (≈ 10 µg/mL)	MIC (Bacillus cereus [11]): 19.3 µM (≈ 10 µg/mL); MIC (Micrococcus flavus [12]): 19.3 µM (≈ 10 µg/mL); MFC (Trichoderma viride): 19.3 µM (≈ 10 µg/mL); MIC (Trichoderma viride): 9.7 µM (≈ 5.04 µg/mL); MFC (Fulvia fulva): 19.3 µM (≈ 10 µg/mL); MIC (Fulvia fulva): 9.7 µM (≈ 5.04 µg/mL); MIC (Pseudomonas aeruginosa [13]): 9.7 µM (≈ 5.04 µg/mL); MBC (Salmonella typhimurium [14]): 19.3 µM (≈ 10 µg/mL); MBC (Proteus mirabilis [15]): 77.2 µM (≈ 40.1 µg/mL); MFC (Aspergillus versicolor): 38.6 µM (≈ 20.1 µg/mL); MIC (Aspergillus versicolor): 19.3 µM (≈ 10 µg/mL); MBC (Escherichia coli [16]): 38.6 µM (≈ 20.1 µg/mL)
